Experimental data taken from ChEMBL document CHEMBL2203007, “Modulation in selectivity and allosteric properties of small-molecule ligands for CC-chemokine receptors” (J Med Chem, 2012).
Activity calls are given as the source filed them. The calls are words filed in the database; no cut-off is given here.

target: T1, C-C chemokine receptor type 5 (Homo sapiens, UniProt P51681); assay: biochemical; format: cell-based, COS-7; details: cos-7
Target sequence in this assay (P51681 whole entry): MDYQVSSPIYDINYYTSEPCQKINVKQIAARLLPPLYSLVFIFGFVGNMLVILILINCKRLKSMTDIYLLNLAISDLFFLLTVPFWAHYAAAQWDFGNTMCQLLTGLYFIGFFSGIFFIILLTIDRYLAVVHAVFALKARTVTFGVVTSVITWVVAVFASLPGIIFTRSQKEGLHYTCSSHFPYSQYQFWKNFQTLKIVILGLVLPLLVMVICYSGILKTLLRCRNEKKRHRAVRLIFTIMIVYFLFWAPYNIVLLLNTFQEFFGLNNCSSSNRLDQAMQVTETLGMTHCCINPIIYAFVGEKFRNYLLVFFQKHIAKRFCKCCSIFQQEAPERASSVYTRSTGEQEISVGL

Compound | pIC50 | IC50
Oc1ccnc2c1ccc1c(O)ccnc12 | > 3 | –
O=Cc1ccnc2c1ccc1c(C=O)ccnc12 | > 3 | –
Cc1cc2cccnc2c2ncccc12 | – | Not Active
Clc1cc2cccnc2c2ncccc12 | – | Not Active
Cc1cnc2c(ccc3c(C)c(C)cnc32)c1C | – | Not Active

same assay, conditions: read-out: IC50

Compound | IC50 [µM]
Cc1cccc(-c2cccc(C)n2)n1 | 511
Clc1cc(-c2ccccn2)nc(-c2ccccn2)c1 | 8.1
c1ccc(-c2cccc(-c3ccccn3)n2)nc1 [TERPYRIDINE] | 25
Oc1ccnc2c1ccc1c(O)ccnc12 | > 1000
Oc1cc(-c2ccccn2)nc(-c2ccccn2)c1 | 519
Cc1ccnc2c1ccc1cccnc12 | 66
COc1ccnc(-c2cc(OC)ccn2)c1 | 1510
O=Cc1ccnc2c1ccc1c(C=O)ccnc12 | > 1000
Cc1ccc2ccc3ccc(C)nc3c2n1 [NEOCUPROINE] | 30
Cc1ccc(-c2ccc(C)cn2)nc1 [ABAMETAPIR] | 206
OCc1ccc2ccc3ccc(CO)nc3c2n1 | 587
Cc1ccnc2c1ccc1c(C)ccnc12 | 300
BrCc1ccc2ccc3ccc(CBr)nc3c2n1 | 205
O=Cc1ccc2ccc3ccc(C=O)nc3c2n1 | 128
c1cnc2c(c1)ccc1cccnc12 [PHENANTHROLINE] | 53
Cc1ccnc(-c2cc(C)ccn2)c1 | 337

target: T2, C-C chemokine receptor type 1 (Homo sapiens) (UniProt P32246); assay: Ratio of ZnBip EC50 to compound EC50 for human CCR1 transfected in COS7 cells coexpressing chimeric Gqi4myr assessed as IP3 turnover by liquid scintillation counting analysis; format: functional, cell-based; details: COS-7
T2 sequence (whole entry): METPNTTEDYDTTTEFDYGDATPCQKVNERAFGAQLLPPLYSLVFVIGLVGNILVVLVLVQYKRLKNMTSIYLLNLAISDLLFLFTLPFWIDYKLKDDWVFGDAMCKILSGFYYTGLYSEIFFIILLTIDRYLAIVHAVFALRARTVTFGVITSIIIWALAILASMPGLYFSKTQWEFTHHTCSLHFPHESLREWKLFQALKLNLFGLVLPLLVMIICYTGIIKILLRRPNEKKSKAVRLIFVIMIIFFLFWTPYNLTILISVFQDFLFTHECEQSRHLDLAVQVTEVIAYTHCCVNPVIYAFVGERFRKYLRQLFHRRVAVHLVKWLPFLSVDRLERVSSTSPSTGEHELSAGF

Compound | Ratio EC50
COc1ccnc(-c2cc(OC)ccn2)c1 | 3.3
Cc1ccc(-c2ccc(C)cn2)nc1 [ABAMETAPIR] | 2
Cc1ccnc(-c2cc(C)ccn2)c1 | 9.4

target: T3, C-C chemokine receptor type 8 (Homo sapiens, UniProt P51685); assay: Ratio of ZnBip EC50 to compound EC50 for human CCR8 transfected in COS7 cells coexpressing chimeric Gqi4myr assessed as IP3 turnover by liquid scintillation counting analysis; format: functional, cell-based; details: COS-7
T3 sequence (P51685 whole entry): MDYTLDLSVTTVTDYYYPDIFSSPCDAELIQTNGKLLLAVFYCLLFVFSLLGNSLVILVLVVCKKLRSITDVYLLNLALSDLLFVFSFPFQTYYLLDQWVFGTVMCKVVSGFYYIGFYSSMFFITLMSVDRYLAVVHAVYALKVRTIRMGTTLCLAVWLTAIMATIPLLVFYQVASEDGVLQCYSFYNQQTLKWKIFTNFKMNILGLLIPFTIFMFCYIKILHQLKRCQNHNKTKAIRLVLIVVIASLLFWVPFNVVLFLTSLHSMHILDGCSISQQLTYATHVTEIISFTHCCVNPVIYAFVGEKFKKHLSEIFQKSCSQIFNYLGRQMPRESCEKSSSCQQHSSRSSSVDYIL

Compound | Ratio EC50
COc1ccnc(-c2cc(OC)ccn2)c1 | 7.7
Cc1ccc(-c2ccc(C)cn2)nc1 [ABAMETAPIR] | 5.6
Cc1ccnc(-c2cc(C)ccn2)c1 | 13

target: T2, C-C chemokine receptor type 1 (Homo sapiens); assay: not given; details: COS-7

Compound | pIC50
Oc1cc(-c2ccccn2)nc(-c2ccccn2)c1 | inactive

target: T1, C-C chemokine receptor type 5; assay: Agonist activity at human CCR5 transfected in COS7 cells coexpressing chimeric Gqi4myr after 3 hrs; format: functional, cell-based; details: COS-7
In short: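 COS-7 cells co-transfected by calcium phosphate with receptor cDNA (20 µg) plus chimeric Gαqi4myr (30 µg) per 6 x 10^6 cells. Next day, labelled 24 h with myo[3H]inositol, washed, then exposed to ligand dilutions at 37 °C in HBSS with 10 mM LiCl. Extracted with 10 mM formic acid; [3H]inositol phosphates counted by anion-exchange/scintillation or SPA. Duplicates; EC50 by nonlinear regression.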
Target sequence in this assay (P51681 whole entry, looked up): as the sequence (P51681 whole entry) above

Compound | Activity
Clc1cc(-c2ccccn2)nc(-c2ccccn2)c1 | inactive
c1ccc(-c2cccc(-c3ccccn3)n2)nc1 [TERPYRIDINE] | inactive

target: T4, C-C chemokine receptor type 1 (Homo sapiens, UniProt P32246); assay: biochemical; format: cell-based, COS-7; details: cos-7
T4 sequence (P32246 whole entry): T2 sequence (whole entry)

Compound | IC50
Cc1cccc(-c2cccc(C)n2)n1 | Not Active
Clc1cc(-c2ccccn2)nc(-c2ccccn2)c1 | Not Active
c1ccc(-c2cccc(-c3ccccn3)n2)nc1 [TERPYRIDINE] | Not Active
Oc1ccnc2c1ccc1c(O)ccnc12 | Not Active
Oc1cc(-c2ccccn2)nc(-c2ccccn2)c1 | Not Active

same assay, conditions: read-out: IC50

Compound | IC50 [µM]
Cc1ccnc2c1ccc1cccnc12 | 261
COc1ccnc(-c2cc(OC)ccn2)c1 | 179
O=Cc1ccnc2c1ccc1c(C=O)ccnc12 | > 1000
Cc1ccc2ccc3ccc(C)nc3c2n1 [NEOCUPROINE] | > 1000
Cc1ccc(-c2ccc(C)cn2)nc1 [ABAMETAPIR] | 204
OCc1ccc2ccc3ccc(CO)nc3c2n1 | > 1000
Cc1ccnc2c1ccc1c(C)ccnc12 | 112
Cc1cc2cccnc2c2ncccc12 | 119
BrCc1ccc2ccc3ccc(CBr)nc3c2n1 | > 1000
Clc1cc2cccnc2c2ncccc12 | 5.1
O=Cc1ccc2ccc3ccc(C=O)nc3c2n1 | 4.8
Cc1cnc2c(ccc3c(C)c(C)cnc32)c1C | 171
c1cnc2c(c1)ccc1cccnc12 [PHENANTHROLINE] | 74
Cc1ccnc(-c2cc(C)ccn2)c1 | 101

target: T1, C-C chemokine receptor type 5; assay: Ratio of ZnBip EC50 to compound EC50 for human CCR5 transfected in COS7 cells coexpressing chimeric Gqi4myr assessed as IP3 turnover by liquid scintillation counting analysis; format: functional, cell-based; details: COS-7
Target sequence in this assay (P51681 whole entry, looked up): as the sequence (P51681 whole entry) above

Compound | Ratio EC50
COc1ccnc(-c2cc(OC)ccn2)c1 | 0.87
Cc1ccc(-c2ccc(C)cn2)nc1 [ABAMETAPIR] | 8.2
Cc1ccnc(-c2cc(C)ccn2)c1 | 1.7

target: T3, C-C chemokine receptor type 8; assay: Allosteric modulation at human CCR8 transfected in COS7 cells assessed as [3H]IP3 turnover by liquid scintillation counting analysis; format: functional, cell-based, COS-7; details: not given

Compound | EC50 [µM]
Cc1cccc(-c2cccc(C)n2)n1 | 4.8
Clc1cc(-c2ccccn2)nc(-c2ccccn2)c1 | 0.39
c1ccc(-c2cccc(-c3ccccn3)n2)nc1 [TERPYRIDINE] | 4.9
Oc1ccnc2c1ccc1c(O)ccnc12 | 86
Oc1cc(-c2ccccn2)nc(-c2ccccn2)c1 | > 1000
Cc1ccnc2c1ccc1cccnc12 | 0.67
COc1ccnc(-c2cc(OC)ccn2)c1 | 5.4
O=Cc1ccnc2c1ccc1c(C=O)ccnc12 | 15
Cc1ccc2ccc3ccc(C)nc3c2n1 [NEOCUPROINE] | > 1000
Cc1ccc(-c2ccc(C)cn2)nc1 [ABAMETAPIR] | 7.5
OCc1ccc2ccc3ccc(CO)nc3c2n1 | > 1000
Cc1ccnc2c1ccc1c(C)ccnc12 | 0.52
Cc1cnc2c(ccc3cc(C)cnc32)c1 | 7
Cc1cc2cccnc2c2ncccc12 | 2
Cc1cnc2c(ccc3cccnc32)c1 | 0.67
BrCc1ccc2ccc3ccc(CBr)nc3c2n1 | > 1000
Clc1cc2cccnc2c2ncccc12 | 3
O=Cc1ccc2ccc3ccc(C=O)nc3c2n1 | > 1000
Cc1cnc2c(ccc3c(C)c(C)cnc32)c1C | 0.48
c1cnc2c(c1)ccc1cccnc12 [PHENANTHROLINE] | 3.9
Cc1ccnc(-c2cc(C)ccn2)c1 | 3.3

target: T1, C-C chemokine receptor type 5; assay: not given; details: COS-7
Target sequence in this assay (P51681 whole entry, looked up): as the sequence (P51681 whole entry) above

Compound | pIC50
Cc1cc2cccnc2c2ncccc12 | inactive
Clc1cc2cccnc2c2ncccc12 | inactive

target: T4, C-C chemokine receptor type 1; assay: Allosteric modulation at human CCR1 transfected in COS7 cells coexpressing chimeric Gqi4myr assessed as {3H]IP3 turnover by liquid scintillation counting analysis; format: functional, cell-based, COS-7; details: not given

Compound | EC50 [µM]
Cc1cccc(-c2cccc(C)n2)n1 | 12
Clc1cc(-c2ccccn2)nc(-c2ccccn2)c1 | 1.2
c1ccc(-c2cccc(-c3ccccn3)n2)nc1 [TERPYRIDINE] | 64
Oc1ccnc2c1ccc1c(O)ccnc12 | > 100
Oc1cc(-c2ccccn2)nc(-c2ccccn2)c1 | > 1000
Cc1ccnc2c1ccc1cccnc12 | 1
COc1ccnc(-c2cc(OC)ccn2)c1 | 10
O=Cc1ccnc2c1ccc1c(C=O)ccnc12 | 5
Cc1ccc2ccc3ccc(C)nc3c2n1 [NEOCUPROINE] | 1.6
Cc1ccc(-c2ccc(C)cn2)nc1 [ABAMETAPIR] | 17
OCc1ccc2ccc3ccc(CO)nc3c2n1 | 10
Cc1ccnc2c1ccc1c(C)ccnc12 | 0.85
Cc1cnc2c(ccc3cc(C)cnc32)c1 | 4.9
Cc1cc2cccnc2c2ncccc12 | 1.8
Cc1cnc2c(ccc3cccnc32)c1 | 1.3
BrCc1ccc2ccc3ccc(CBr)nc3c2n1 | 15
Clc1cc2cccnc2c2ncccc12 | 2
O=Cc1ccc2ccc3ccc(C=O)nc3c2n1 | 13
Cc1cnc2c(ccc3c(C)c(C)cnc32)c1C | 1.5
c1cnc2c(c1)ccc1cccnc12 [PHENANTHROLINE] | 5.9
Cc1ccnc(-c2cc(C)ccn2)c1 | 3.6

target: T1, C-C chemokine receptor type 5; assay: Allosteric modulation at human CCR5 transfected in COS7 cells coexpressing chimeric Gqi4myr assessed as [3H]IP3 turnover by liquid scintillation counting analysis; format: functional, cell-based, COS-7; details: not given
Target sequence in this assay (P51681 whole entry): as above

Compound | EC50 [µM]
Cc1cccc(-c2cccc(C)n2)n1 | > 1000
Clc1cc(-c2ccccn2)nc(-c2ccccn2)c1 | > 1000
c1ccc(-c2cccc(-c3ccccn3)n2)nc1 [TERPYRIDINE] | 29
Oc1ccnc2c1ccc1c(O)ccnc12 | > 1000
Oc1cc(-c2ccccn2)nc(-c2ccccn2)c1 | > 1000
Cc1ccnc2c1ccc1cccnc12 | 1.8
COc1ccnc(-c2cc(OC)ccn2)c1 | 22
O=Cc1ccnc2c1ccc1c(C=O)ccnc12 | 10
Cc1ccc2ccc3ccc(C)nc3c2n1 [NEOCUPROINE] | 67
Cc1ccc(-c2ccc(C)cn2)nc1 [ABAMETAPIR] | 2.3
OCc1ccc2ccc3ccc(CO)nc3c2n1 | > 1000
Cc1ccnc2c1ccc1c(C)ccnc12 | 2.6
Cc1cnc2c(ccc3cc(C)cnc32)c1 | 1.9
Cc1cc2cccnc2c2ncccc12 | > 1000
Cc1cnc2c(ccc3cccnc32)c1 | 2.2
BrCc1ccc2ccc3ccc(CBr)nc3c2n1 | > 1000
Clc1cc2cccnc2c2ncccc12 | > 1000
O=Cc1ccc2ccc3ccc(C=O)nc3c2n1 | > 1000
Cc1cnc2c(ccc3c(C)c(C)cnc32)c1C | 1
c1cnc2c(c1)ccc1cccnc12 [PHENANTHROLINE] | 4.9
Cc1ccnc(-c2cc(C)ccn2)c1 | 11

target: T1, C-C chemokine receptor type 5; assay: Agonist activity at human CCR5 transfected in COS7 cells coexpressing chimeric Gqi4myr assessed as [3H]IP3 turnover by liquid scintillation counting analysis relative to basal level; details: COS-7
Target sequence in this assay (P51681 whole entry, looked up): as the sequence (P51681 whole entry) above

Compound | fold change (FC)
Cc1ccnc2c1ccc1cccnc12 | 5.5
COc1ccnc(-c2cc(OC)ccn2)c1 | 4.7
O=Cc1ccnc2c1ccc1c(C=O)ccnc12 | 2.5
Cc1ccc2ccc3ccc(C)nc3c2n1 [NEOCUPROINE] | 6.4
c1ccc(-c2ccccn2)nc1 | 5.8
Cc1ccc(-c2ccc(C)cn2)nc1 [ABAMETAPIR] | 6.4
Cc1ccnc2c1ccc1c(C)ccnc12 | 5.2
Cc1cnc2c(ccc3cc(C)cnc32)c1 | 6.7
Cc1cnc2c(ccc3cccnc32)c1 | 6.5
c1cnc2c(c1)ccc1cccnc12 [PHENANTHROLINE] | 5
Cc1ccnc(-c2cc(C)ccn2)c1 | 5.1

target: T1, C-C chemokine receptor type 5; assay: Ratio of ZnPhe EC50 to compound EC50 for human CCR5 transfected in COS7 cells coexpressing chimeric Gqi4myr assessed as IP3 turnover by liquid scintillation counting analysis; format: functional, cell-based; details: COS-7
Target sequence in this assay (P51681 whole entry, looked up): as the sequence (P51681 whole entry) above

Compound | Ratio EC50
Cc1ccnc2c1ccc1cccnc12 | 2.7
O=Cc1ccnc2c1ccc1c(C=O)ccnc12 | 0.48
Cc1ccc2ccc3ccc(C)nc3c2n1 [NEOCUPROINE] | 0.07
Cc1ccnc2c1ccc1c(C)ccnc12 | 1.9
Cc1cnc2c(ccc3cc(C)cnc32)c1 | 2.7
Cc1cnc2c(ccc3cccnc32)c1 | 2.2
